The source of these data is ChEMBL document CHEMBL4715860 (J Med Chem, 2020).

Calls of active or inactive are those of the source. The rule behind the calls is not given here.

Series [1] in a line: Cmax in C57BL/6J mouse brain at 25 mg/kg, po administered as single dose by mass spectrometry based UHPLC analysis. The class given is ADME, organism-based. The arrangement: route oral, dose 25 mg/kg. In outline: (§1)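 One oral dose of 25 mg/kg to female C57BL/6J mice. Plasma and brain concentrations followed over time, n = 3 per time point (mean).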
The nature of series [2]: Tmax in C57BL/6J mouse plasma at 25 mg/kg, po administered as single dose by mass spectrometry based UHPLC analysis. The series is classed as ADME, organism-based. In outline:
(§2)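 Female C57BL/6J mice given a single oral dose of 25 mg/kg. Plasma and brain levels followed over time (n = 3 per time point, mean). Tmax is the time of maximal concentration.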

In series [3] the test system is Mus musculus. Nature of the series: In vivo inhibition of PI3Kalpha in C57BL/6J mouse assessed as increase in plasma glucose concentration at 25 mg/kg, po measured after 8 hrs by glucoseoxidase-peroxide coupled colorimetric assay. The series is classed as functional, organism-based. In outline:
(§3)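 Female C57BL/6J mice given one oral dose (25 mg/kg); plasma insulin and glucose monitored over time, mean ± SEM.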

Series [4] in a line: Clearance in C57BL/6J mouse plasma at 25 mg/kg, po administered as single dose by mass spectrometry based UHPLC analysis. The class given is ADME, organism-based. In outline:
as §1

Series [5] relates to Mus musculus. Nature of the series: In vivo inhibition of PI3Kalpha C57BL/6J mouse assessed as increase in plasma insulin concentration at 25 mg/kg, po measured after 8 hrs by ELISA. The class given is functional, organism-based. In outline:
as §3
In general terms: In an ELISA, binding on a coated surface is turned into a signal by an enzyme label.

Series [6] can be described thus: AUC (0 to 8 hrs) in C57BL/6J mouse plasma at 25 mg/kg, po administered as single dose by mass spectrometry based UHPLC analysis. The class given is ADME, organism-based. The arrangement: time < 8 hr, route oral, dose 25 mg/kg. In outline: as §1
Series [7] can be described thus: AUC (0 to 8 hrs) in C57BL/6J mouse brain at 25 mg/kg, po administered as single dose by mass spectrometry based UHPLC analysis. The series is classed as ADME, organism-based. The arrangement: time < 8 hr, route oral, dose 25 mg/kg. In outline:
as §1

Series [8] is described as follows: Tmax in C57BL/6J mouse brain at 25 mg/kg, po administered as single dose by mass spectrometry based UHPLC analysis. The class given is ADME, organism-based. In outline:
as §2

A short description of series [9]: Elimination half life in C57BL/6J mouse plasma at 25 mg/kg, po administered as single dose by mass spectrometry based UHPLC analysis. The series is classed as ADME, organism-based. Conditions: read-out: beta t1/2 (converted). In outline:
as §1

Series [10] can be described thus: Elimination half life in C57BL/6J mouse brain at 25 mg/kg, po administered as single dose by mass spectrometry based UHPLC analysis. The series is classed as ADME, organism-based. The settings on record: read-out: beta t1/2 (converted). In outline:
as §1

Series [11] can be described thus: Cmax in C57BL/6J mouse plasma at 25 mg/kg, po administered as single dose by mass spectrometry based UHPLC analysis. The series is classed as ADME, organism-based. Details: route oral, dose 25 mg/kg. In outline: as §1
Series [12] is described as follows: Inhibition of mTOR2 in human A2058 cells assessed as reduction in PKB/Akt phosphorylation at Ser473 incubated for 1 hr by Western blot analysis. The series is classed as cell-based. The settings on record: A2058, 1 h. In outline:
(§4)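 A2058 cells grown 24 h at 37 °C, then exposed to inhibitor or DMSO for 1 h. Cells were PFA-fixed and stained for pPKB Ser473 or pS6 Ser235/236 by in-cell western with IR-dye secondary antibodies. Signal normalized to tubulin and to DMSO. IC50 from a 7-point (triplicate) or 11-point (duplicate) 1:2 series.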

Series [13] deals with Serine/threonine-protein kinase mTOR (Homo sapiens, UniProt P42345). Nature of the series: Inhibition of alexa fluor 647-labeled kinase tracer 314 binding to recombinant human N-terminal GST-tagged mTOR (1360 to 2549 residues) expressed in baculovirus expression system measured after 60 mins by TR-FRET based LanthaScreen Eu kinase binding assay. Background: TR-FRET usually uses a lanthanide donor and a delayed reading to cut background.

Series [14] is described as follows: Inhibition of mTORC1 in human A2058 cells assessed as reduction in RPS6 phosphorylation at S235/236 residue incubated for 1 hrs by Western blot analysis. The settings on record: A2058, 1 h. The series is classed as cell-based. In outline:
as §4

Series [15] deals with PI3-kinase p110-alpha/p85-alpha (Homo sapiens, UniProt P42336). Nature of the series: Inhibition of alexa fluor 647-labeled kinase tracer 314 binding to recombinant human N-terminal His-tagged p110alpha/p85alpha expressed in baculovirus expression system measured after 60 mins by LanthaScreen TR-FRET assay relative to control.
The nature of series [16]: AUC (0 to 8 hrs) in male Sprague-Dawley rat plasma at 5 mg/kg, po. Details: time < 8 hr, route oral, dose 5 mg/kg. The series is classed as ADME, organism-based. In outline: (§5)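 Male Sprague Dawley rats, single oral dose of 5 mg/kg. Plasma and brain concentrations measured over 8 h, n = 3, mean ± SEM; AUC0−8 computed from the time course.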
Series [17] can be described thus: AUC (0 to 8 hrs) in male Sprague-Dawley rat brain at 5 mg/kg, po. The series is classed as ADME, organism-based. Details: time < 8 hr, route oral, dose 5 mg/kg. The settings on record: in vivo. In outline: as §5
The nature of series [18]: Metabolic stability in Sprague-Dawley rat hepatocytes assessed as half-life at 5 uM incubated for 3 hrs by LC-MS analysis. The class given is ADME, cell-based, Hepatocyte. In outline:
(§6)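 Cryopreserved primary hepatocytes in suspension from CD-1 mouse, Sprague-Dawley rat, Beagle dog and human. Compound at 5 μM final (from 10 mM DMSO stock). Samples taken at 0, 15, 60, 90 and 180 min and quenched with ACN plus internal standard. Parent quantified by LC-MS. Hepatocyte-free medium incubations served as negative control; 7-ethoxycoumarin as positive control. Duplicate; CLint per 10^6 cells and t1/2.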

Series [19] is described as follows: Metabolic stability in human hepatocytes assessed as half-life at 5 uM incubated for 3 hrs by LC-MS analysis. The class given is ADME, cell-based, Hepatocyte. In outline: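 Cryopreserved primary hepatocytes in suspension from CD-1 mouse, Sprague-Dawley rat, Beagle dog and human. Compound at 5 μM final (from 10 mM DMSO stock). Parent quantified by LC-MS. Hepatocyte-free medium incubations served as negative control; 7-ethoxycoumarin as positive control. Duplicate; CLint per 10^6 cells and t1/2.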

Series [20] can be described thus: Metabolic stability in CD1 mouse hepatocytes assessed as half-life at 5 uM incubated for 3 hrs by LC-MS analysis. The series is classed as ADME, cell-based, Hepatocyte. In outline: as §6
Series [21] is described as follows: Metabolic stability in Beagle dog hepatocytes assessed as half-life at 5 uM incubated for 3 hrs by LC-MS analysis. The series is classed as ADME, cell-based, Canis lupus familiaris, Hepatocyte. In outline: as §6
The nature of series [22]: Substrate activity at human P-glycoprotein stably expressed in MDCK cells at 1 uM measured after 5 to 20 mins by UPLC-MS/MS analysis. The class given is ADME, cell-based. Conditions: time 5-20 min. In outline:
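CRISPR canine-MDR1-knockout MDCKII cells stably expressing human MDR1, with the knockout parent line as control. Cells grown 5 days on TransWell filters and preincubated in HBSS 30 min at 37 °C. Compound at 1 μM added apical or basolateral. Receiver sampled at 5, 10 and 20 min; UPLC-MS/MS.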

Sequence of PI3-kinase p110-alpha/p85-alpha (P27986 whole entry): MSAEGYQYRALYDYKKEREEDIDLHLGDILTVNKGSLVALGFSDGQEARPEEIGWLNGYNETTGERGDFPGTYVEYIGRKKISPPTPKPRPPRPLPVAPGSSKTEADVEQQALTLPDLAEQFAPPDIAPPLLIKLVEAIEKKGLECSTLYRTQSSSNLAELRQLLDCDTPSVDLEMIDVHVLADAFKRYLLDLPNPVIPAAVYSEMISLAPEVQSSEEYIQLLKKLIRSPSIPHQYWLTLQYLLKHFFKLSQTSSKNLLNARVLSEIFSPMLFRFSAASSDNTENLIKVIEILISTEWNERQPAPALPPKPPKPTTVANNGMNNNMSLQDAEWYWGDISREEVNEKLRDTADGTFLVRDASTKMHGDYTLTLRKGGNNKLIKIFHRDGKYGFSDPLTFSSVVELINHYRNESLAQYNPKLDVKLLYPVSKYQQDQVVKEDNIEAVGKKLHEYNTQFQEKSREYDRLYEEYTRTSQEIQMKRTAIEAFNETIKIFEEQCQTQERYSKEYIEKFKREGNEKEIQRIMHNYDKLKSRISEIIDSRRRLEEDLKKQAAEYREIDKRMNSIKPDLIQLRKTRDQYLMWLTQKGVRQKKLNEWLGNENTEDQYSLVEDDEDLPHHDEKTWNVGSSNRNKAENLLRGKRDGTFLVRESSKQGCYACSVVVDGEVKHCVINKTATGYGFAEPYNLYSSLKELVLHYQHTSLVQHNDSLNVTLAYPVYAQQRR
Sequence of PI3-kinase p110-alpha/p85-alpha (P42336 whole entry): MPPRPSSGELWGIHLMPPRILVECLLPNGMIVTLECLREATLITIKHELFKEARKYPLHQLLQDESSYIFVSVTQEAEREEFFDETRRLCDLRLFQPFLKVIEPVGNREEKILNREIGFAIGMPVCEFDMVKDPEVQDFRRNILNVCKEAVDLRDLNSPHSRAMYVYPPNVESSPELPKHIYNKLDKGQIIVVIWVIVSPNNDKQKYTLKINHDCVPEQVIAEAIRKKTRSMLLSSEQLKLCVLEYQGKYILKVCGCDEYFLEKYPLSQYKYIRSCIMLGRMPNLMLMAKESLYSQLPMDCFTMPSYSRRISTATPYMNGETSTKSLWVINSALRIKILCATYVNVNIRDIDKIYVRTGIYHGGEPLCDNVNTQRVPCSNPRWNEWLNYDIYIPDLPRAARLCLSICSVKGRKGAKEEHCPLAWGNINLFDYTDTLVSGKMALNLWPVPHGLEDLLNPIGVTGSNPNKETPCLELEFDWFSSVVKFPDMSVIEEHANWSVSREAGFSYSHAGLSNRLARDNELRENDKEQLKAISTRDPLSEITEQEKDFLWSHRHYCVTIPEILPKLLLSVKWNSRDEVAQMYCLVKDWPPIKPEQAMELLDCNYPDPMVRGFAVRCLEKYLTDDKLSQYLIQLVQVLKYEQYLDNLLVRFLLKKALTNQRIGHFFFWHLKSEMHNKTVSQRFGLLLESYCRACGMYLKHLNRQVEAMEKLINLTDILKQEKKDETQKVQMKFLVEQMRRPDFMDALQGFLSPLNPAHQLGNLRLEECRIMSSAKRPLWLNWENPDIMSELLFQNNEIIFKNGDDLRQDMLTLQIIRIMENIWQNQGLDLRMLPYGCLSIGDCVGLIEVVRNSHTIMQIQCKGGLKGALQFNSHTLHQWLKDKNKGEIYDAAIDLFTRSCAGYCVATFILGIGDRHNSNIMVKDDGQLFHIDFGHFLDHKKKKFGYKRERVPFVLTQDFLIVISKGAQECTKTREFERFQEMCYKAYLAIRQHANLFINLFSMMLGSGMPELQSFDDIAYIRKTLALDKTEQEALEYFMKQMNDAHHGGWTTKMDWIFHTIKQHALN

By Cmax is commonly meant the maximum level reached in the sampled fluid or tissue. For orientation: Tmax means the time from dosing to the highest level. As usually defined, the CL/F is clearance divided by bioavailability, as obtained after extravascular dosing. In general, AUC(0-t) refers to the area under the concentration-time curve up to a stated or last time point. As to `CNC(=O)c1cccc(-c2ccc3c(N4CCOC[C@@H]4C)nc(N4CCOC[C@@H]4C)nc3n2)c1` [VISTUSERTIB], the Cmax in series [1] amounted to 286 ng/mL; in [11], 7190 ng/mL. Further, the Tmax in series [2] and in series [8] was 30 min in each case. The inhibition result in series [3] and in [5] was “inactive” throughout. The molecule further gave a CL/F in series [4] of 11 mL/min/kg. For the same molecule, the results for the AUC(0-t) at 8 h in series [6] and in series [7] were 33700 ng·h/mL and 1340 ng·h/mL, respectively. For the same molecule, the half-life is 450 min in [9] and 516 min in series [10].
The IC50 is the concentration that gives 50% inhibition. The Ki is a measure of affinity in units of concentration, obtained from inhibition or displacement. For `C[C@@H]1COCCN1c1nc(-c2cnc(N)cc2C(F)F)nc(N2CCOC[C@@H]2CO)n1`, the IC50 in series [12] worked out at 524 nM; in series [14], 471 nM. Besides, the results for the Ki in series [13] and in series [15] were 28 nM and more than 1000 nM, respectively.
`C[C@@H]1COCCN1c1nc(-c2cnc(N)cn2)nc2c1C[C@@H]1COCCN21`: the AUC(0-t) at 8 h in series [16] was more than 5500 ng·h/mL. In series [17], the AUC is less than 110 ng·h/g.
`C[C@@H]1COCCN1c1nc(-c2cnc(N)cc2C(F)F)nc(N2[C@H](C)COC[C@H]2C)n1`: the IC50 worked out at 506 nM in series [12] and 392 nM in series [14]. Further, the figures for the Ki in series [13] and in series [15] were 25 nM and more than 1000 nM, respectively.
As for `C[C@@H]1COCCN1c1nc(-c2cnc(N)cc2C(F)F)nc(N2C3COCC2C3)n1`, the half-inhibitory concentration (IC50) in [12] turned out to be 1560 nM; in series [14] it was 407 nM. Moreover, the Ki in [13] was 73 nM; in series [15], more than 1000 nM.
With `CC[C@@H]1COCCN1c1nc(-c2cnc(N)cc2C(F)F)nc(N2CCOC[C@H]2C)n1`, the IC50 came out at 231 nM in [12] and 238 nM in [14]. For the same molecule, the inhibitory constant (Ki) in series [13] was 18 nM; in series [15], 65 nM.
As for `CCOc1ccc2ccc(=O)oc2c1`, the half-life at 5 µM in series [18] worked out at 55 min; in series [19], 31 min; in series [20], 21 min; in series [21] it was 14 min.
As to `C[C@@H]1COCCN1c1nc(-c2cnc(N)cc2C(F)F)nc(N2CCOC[C@H]2C)n1`, the IC50 in [12] was determined as 436 nM; in series [14], 261 nM. In addition, the Ki was 14 nM in [13] and 469 nM in [15].
In the same order, the values of `COC[C@@H]1COCCN1c1nc(-c2cnc(N)cc2C(F)F)nc(N2CCOC[C@H]2C)n1` are 956 nM, 426 nM, 23 nM and more than 1000 nM.
Turning to `C[C@@H]1COCCN1c1nc(-c2cnc(N)cc2C(F)F)nc(N2[C@@H](C)COC[C@@H]2C)n1`, the IC50 worked out at 200 nM in series [12] and 136 nM in series [14]. Besides, the Ki was determined as 6.4 nM in series [13] and 233 nM in series [15].
With `C[C@@H]1COCCN1c1nc(-c2cnc(N)cc2C(F)F)nc(N2CCOC[C@H]2CO)n1`, the IC50 in series [12] is 1480 nM; in series [14], more than 1000 nM. The Ki in [13] was 50 nM; in [15], more than 1000 nM.
With `C[C@@H]1COCCN1c1nc(-c2cnc(N)cc2C(F)F)nc(N2CCOCC23CCC3)n1`, the IC50 amounted to 271 nM in series [12] and 192 nM in series [14]. Further, the results for the Ki in series [13] and in series [15] were 11 nM and 404 nM, respectively.
For `C[C@@H]1COCCN1c1nc(-c2cnc(N)cc2C(F)F)nc(N2CCOCC2)n1`, the Activity entry in [22] is on record as “Not Active”. The values for the Ki in series [13] and in [15] were 8 nM and 19 nM, respectively.
On to `C[C@@H]1CN(c2nc(-c3cnc(N)cc3C(F)F)nc(N3CCOC[C@H]3C)n2)C[C@H](C)O1`, for which the IC50 turned out to be 1340 nM in series [12] and 561 nM in [14]. In addition, the inhibition constant (Ki) in series [13] is 42 nM; in series [15], more than 1000 nM.
In the same order, the values of `CC[C@H]1COCCN1c1nc(-c2cnc(N)cc2C(F)F)nc(N2CCOC[C@H]2C)n1` are 248 nM, 241 nM, 67 nM and 63 nM.
Regarding `C[C@@H]1COCCN1c1nc(-c2cnc(N)cc2C(F)F)nc(N2CCOC[C@@H]2C)n1`, the IC50 in [12] worked out at 173 nM; in series [14], 137 nM. Further, the Activity result in series [22] was “Not Active”. Also, the results for the Ki in series [13] and in [15] were 11 nM and 33 nM, respectively.
